According to ChEMBL document CHEMBL1287645, “Synthesis and anti-prion activity evaluation of aminoquinoline analogues” (Eur J Med Chem, 2010):
Active and inactive are the calls of the source. The rule behind the calls is not given here.

How the values were obtained:
[1] = target: Major prion protein (Mesocricetus auratus) (UniProt P04273); test: Inhibition of Syrian hamster prion protein (109-149) aggregation assessed as changes in light scattering at 0.2 uM by spectrofluorimetric analysis relative to control
Method in brief: (§1)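 Synthetic hamster PrP 109–149 peptide was solubilized in 50 mM MES pH 5.0 with 6 M urea and 10 mM SDS, where it stays unfolded. It was diluted at least 100-fold to 0.5 µM in 50 mM MES pH 5.0 containing increasing compound concentrations. Light scattering (450 nm excitation/emission) was followed over time. Maximum scattering was normalized to the no-compound control (100% aggregation) and to the peptide in 6 M urea (0%). Values are means of three independent measurements.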

[2] = target: Major prion protein (Mesocricetus auratus) (UniProt P04273); test: Inhibition of Syrian hamster prion protein (109-149) aggregation assessed as changes in light scattering at 0.1 uM by spectrofluorimetric analysis relative to control; method in brief: as §1
[3] = target: Major prion protein (Mesocricetus auratus) (UniProt P04273); test: Reduction of thioflavin T binding to Syrian hamster prion protein (109-149) at 10 uM after 10 mins by fluorescence assay
Method in brief: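 Peptide at 1.0 µM was incubated with compound at 10 µM in pH 5.0 buffer. After 10 min, thioflavin T was added to 20 µM final. Emission was recorded from 470–520 nm with excitation at 450 nm. The integrated spectral area was corrected for probe emission without peptide. Values are means of three experiments.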

[4] = target: Major prion protein (Mesocricetus auratus) (UniProt P04273); test: Inhibition of Syrian hamster prion protein (109-149) aggregation assessed as compound concentration required to inhibit 50% aggregation by spectrofluorimetric analysis; method in brief: as §1
[5] = target: Major prion protein (Mesocricetus auratus) (UniProt P04273); test: Inhibition of Syrian hamster prion protein (109-149) aggregation assessed as changes in light scattering at 1 uM by spectrofluorimetric analysis relative to control; method in brief: as §1

Chain of Major prion protein (Mesocricetus auratus) (P04273 whole entry): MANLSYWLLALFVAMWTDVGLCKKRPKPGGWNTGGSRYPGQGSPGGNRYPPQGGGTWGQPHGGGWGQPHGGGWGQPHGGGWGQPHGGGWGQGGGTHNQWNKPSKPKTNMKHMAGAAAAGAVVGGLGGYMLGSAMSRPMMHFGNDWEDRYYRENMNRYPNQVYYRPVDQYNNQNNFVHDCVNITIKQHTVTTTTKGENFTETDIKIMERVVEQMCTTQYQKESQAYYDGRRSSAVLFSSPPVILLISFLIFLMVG

SMILES | inhibition [1] | inhibition [2] | Activity [3] | C50 [4] | inhibition [5]
NCCNc1ccnc2cc(Cl)ccc12 | 50% | 50% | Active | 0.1 µM | 7.9%
CN(C)CCNc1ccnc2cc(Cl)ccc12 |  |  |  | > 1 µM | 82%
Nc1ccnc2cc(Cl)ccc12 | 50% | 50% | Active | 0.2 µM | 8.4%
CCN(CC)CCNc1ccnc2cc(SC(F)(F)F)ccc12 |  |  |  | > 1 µM | 54%
CNc1ccnc2cc(Cl)ccc12 |  |  | Active | > 0.9 µM | 38.6%
Clc1ccc2c(NC3CCCC3)ccnc2c1 |  |  | Active | > 1 µM | 
OCCNc1ccnc2cc(Cl)ccc12 |  |  | Active | > 1 µM | 97%
